Source: PubChem (The Scripps Research Institute Molecular Screening Center)
Sampled rows, rich in hits. Any-hit rate of the full collection: about 3.3%.
mABHD4 FP – inhibits mouse alpha/beta hydrolase domain 4. purified mABHD4, FP-Rh probe fluorescence polarization. Q8VD66. inhibition, % at 8.92 µM. 370,000 compounds, 0.54% hits. AID 720543;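 active means inhibition exceeding the mean over every tested compound plus 3 SD, cut at about 30% in these data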;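 further: 0% = plate median of compound wells and 100% = S159A mutant with DMSO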
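Test system: mABHD4 protein; Read-out basis: % inhibition; Incubation: 45 min + 60 min at 25 °C; Repeats: single replicate; Technique: fluorescence polarization with parallel and perpendicular emission, 525/598 nm; Compound: 8.92 µM, single dose; Benchmarks: full inhibition S159A mutant plus DMSO, zero as sample-well median.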
PRMT1 FP inh – blocks human protein arginine methyltransferase 1; Q99873; recombinant PRMT1, activity-based probe fluorescence polarization; inhibition, % at 2.79 µM; 370,000 compounds, 1.3% hits; AID 652257;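 active means inhibition above about 21% made by adding two undisclosed values, limit read from the data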
SIAE primary – inhibitors of human sialic acid acetylesterase SIAE | Q9HAT2 | SIAE FP-Rh probe binding, fluorescence polarization | inhibition, % at 9.66 µM | 370,000 compounds, 0.69% hits;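 active means inhibition above a cutoff: mean of compounds within the control limits plus 3 SD of those, cut at about 17% in these data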;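 further: 0% = plate median of compound wells and 100% = probe without SIAE protein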
Target sequence (Q9HAT2 whole entry, looked up): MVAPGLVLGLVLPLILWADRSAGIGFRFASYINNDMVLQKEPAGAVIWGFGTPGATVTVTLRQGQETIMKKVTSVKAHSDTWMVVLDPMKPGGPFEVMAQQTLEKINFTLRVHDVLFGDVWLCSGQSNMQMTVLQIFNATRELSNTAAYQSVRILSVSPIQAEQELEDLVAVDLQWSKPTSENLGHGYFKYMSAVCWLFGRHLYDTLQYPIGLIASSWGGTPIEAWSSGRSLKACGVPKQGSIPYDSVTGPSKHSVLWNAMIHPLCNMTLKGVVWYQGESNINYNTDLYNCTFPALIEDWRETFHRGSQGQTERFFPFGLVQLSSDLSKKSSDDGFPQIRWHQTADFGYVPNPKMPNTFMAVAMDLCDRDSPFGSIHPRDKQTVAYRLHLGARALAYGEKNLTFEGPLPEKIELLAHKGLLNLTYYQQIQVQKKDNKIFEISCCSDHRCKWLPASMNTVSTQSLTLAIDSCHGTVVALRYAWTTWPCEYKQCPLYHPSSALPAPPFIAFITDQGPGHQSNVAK
HTRA1 inhibitor – blocks human HTRA1 serine peptidase. recombinant HTRA1, FP-rhodamine activity-based probe, fluorescence polarization. 340,000 compounds, 0.5% hits. inhibition, % at 5.96 µM. Q92743; in the data active means inhibition above about 36%;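 further: 0% = enzyme with DMSO and 100% = wells lacking enzyme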
rCAG RNA binder – molecules binding r(CAG) RNA repeats; r(CAG) RNA repeat, TO-PRO-1 dye displacement fluorescence; inhibition, % at 3 µM; 370,000 compounds, 1.3% hits; AID 651821;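 active means inhibition above the plate cutoff, the mean of all test compounds on that plate plus 3 SD, cut at about 35% in these data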;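 further: 0% = DMSO alone and 100% = 100 µM mitoxantrone as full dye displacement; higher means more dye released from RNA so lower well fluorescence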
PRMT1 confirm – PRMT1 (human) inhibition, FP confirmation; shares compounds with PRMT1 FP inh; recombinant His-PRMT1, activity-based probe fluorescence polarization; AID 687036; inhibition, % at 2.79 µM; 3,300 compounds, 42% hits;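 active means mean inhibition across replicates above the hit cutoff derived for the earlier primary screen, cut at about 22% in these data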
The depositor's hits bear a star; . = no result shown.

SMILES	mABHD4 FP	PRMT1 FP inh	SIAE primary	HTRA1 inhibitor	rCAG RNA binder	PRMT1 confirm
CCCCOCCCNC(=O)C[C@H]1C[C@@]2(C(=O)OC)C(=C[C@H](C3CCCC3)O[C@@H]2C)N(CCc2ccc(OC)c(OC)c2)C1=O	1.0	1.4	-1.6	.	-0.7	.
O=C(O)CNc1nc(-c2ccccc2)c2cc([N+](=O)[O-])ccc2n1	13.8	26.1*	3.1	1.4	9.0	30.1*
COc1ccc(OCc2n[nH]c(=S)n2-c2ccc(C)cc2)cc1	8.3	8.2	2.8	-1.2	7.6	.
Cc1cc(SCC(=O)NN)c2cc(Br)ccc2n1	15.4	63.9*	7.3	2.5	9.3	60.2*
O=C(CSc1ccccc1)N1CCN(S(=O)(=O)c2ccccc2)CC1	3.1	3.1	5.2	-5.3	-0.1	.
COC1=CC(=O)C=C(OC)C1=O	9.7	56.2*	-4.5	5.6	2.3	54.4*
COCCN(CCOC)Cc1cc(=O)oc2ccccc12	2.8	-3.7	0.8	.	0.1	.
COCCCn1cc(CN2CC=CS2(=O)=O)nn1	-5.4	8.7	1.4	.	2.5	.
Cc1cc(C)c2[nH]c(=O)c(CN(Cc3cccs3)C(=S)NCc3ccco3)cc2c1	0.5	34.6*	-0.3	-77.2	9.0	-0.2
CC(=O)N1CCN(c2ccc(N3CCN(Cc4ccccc4)[C@@H](C)C3)c(C)c2)[C@@H](C)C1	-0.7	0.8	8.2	.	3.2	.
CCOc1ccc(N2C(=O)CC(Sc3nc(C)cc(C)n3)C2=O)cc1 (stereo not drawn)	4.4	2.4	3.9	4.5	-6.1	.
O=C(Nc1ccc(F)cc1)C(c1cccc(F)c1)N1CCN(c2cccc(C(F)(F)F)n2)CC1 (stereo not drawn)	-36.9	6.6	-28.6	.	5.9	.
O=C(CCCCn1cnc2c(=S)nc[nH]c21)Nc1ccc(C(=O)O)cc1	-2.6	30.3*	0.8	6.1	1.8	10.3
COc1cc(OC)c(C2CC(=O)N3CN(c4ccccc4)CSC3=C2C#N)cc1OC (stereo not drawn)	12.9	51.9*	4.7	-7.5	31.8	26.4*
c1ccc(Cc2cnc(N3CCN(Cc4csc5ccccc45)CC3)nc2)cc1	-3.9	-8.5	-4.8	.	1.9	.
O=C(NC1CCCCN(Cc2ccc(Cl)cc2)C1=O)c1cccc2nsnc12 (stereo not drawn)	2.1	2.6	-4.9	.	5.4	.
COc1ccc2[nH]c(=O)c(CNc3ccccc3)cc2c1	16.8	25.3*	6.6	8.0	8.5	1.5
Cc1ccc(Cl)cc1Nc1nc(-c2sc(NC(=O)c3ccco3)nc2C)cs1	0.9	3.1	-6.7	-41.0	30.1	.
CC(=O)NC(c1cccc(F)c1)c1nc(-c2ccccc2)cs1 (stereo not drawn)	-2.7	-1.5	-2.1	.	-0.1	.
Cc1cc(Nc2cccc(C(F)(F)F)c2)cc(=O)n1-c1cccc(C(F)(F)F)c1	3.7	0.3	-1.8	.	0.5	.
O=C1OC(NC(=O)c2ccccc2)C(n2cc(CO)nn2)=C1Cl (stereo not drawn)	6.2	65.4*	-5.6	-0.7	3.5	66.5*
Cc1cc(C(=O)CCC(=O)N(C)CC(=O)Nc2c(Cl)cccc2Cl)c(C)s1	3.3	28.0*	3.9	-3.2	-1.9	0.9
N#Cc1cccc(NC(=O)OCCCN2CCC3(CCCCC3)C2=O)c1	-3.3	-2.3	5.6	.	-2.1	.
CCCCNC(=O)c1ccc2c(SCC(=O)O)c3c(nc2c1)CCCC3	-9.1	1.2	-6.8	0.1	-3.1	.
Cc1noc(C)c1C(=O)N1CCC1(C)C(=O)NS(=O)(=O)c1cccc(Cl)c1 (stereo not drawn)	0.8	2.6	2.3	.	4.2	.
SMILES	mABHD4 FP	PRMT1 FP inh	SIAE primary	HTRA1 inhibitor	rCAG RNA binder	PRMT1 confirm
CC(NC(=O)Cc1ccccc1)c1cc2c(cc1Br)OCCCO2 (stereo not drawn)	12.2	2.2	-1.4	3.9	0.1	.
Cc1ccc(S(=O)(=O)C/N=C(/NC(=S)N(c2ccccc2)c2ccccc2)c2ccccc2)cc1	11.2	28.2*	-5.5	2.1	14.0	27.3*
O=C1CC(Sc2nnc(-c3ccccc3)o2)C(=O)N1c1ccccc1 (stereo not drawn)	6.7	68.4*	5.5	3.2	0.3	59.7*
O=C(CCC(=O)c1cccs1)NCCc1ccc(F)cc1	1.7	26.3*	1.7	-21.5	8.6	-1.8
CSc1nc(SCC(=O)NCc2ccco2)c2c3c(sc2n1)COC(C)(C)C3	-2.9	37.8*	-6.0	-4.0	19.8	7.1
COc1ccc(N2C(=O)C3C(C2=O)C2C=CC3C23CC3)c(OC)c1 (stereo not drawn)	0.2	-1.0	0.8	2.3	-1.1	.
Cc1ccc(CNC(=O)c2c(-c3ccccc3)sc3ccccc23)o1	-28.2	39.1*	-0.2	-18.3	8.0	1.4
O=C(COC(=O)CSc1ccc([N+](=O)[O-])cc1)NCCCc1ccccc1	-3.5	41.9*	0.5	-5.7	4.3	4.3
FC(F)Sc1ccc(Nc2ncnc3nc[nH]c23)cc1	-20.5	34.8*	6.0	-1.7	8.3	20.0
Cc1cc(C(=O)COC(=O)c2ccc[nH]c2=O)c(C)n1-c1ccccc1	-12.0	-2.3	4.1	4.1	3.3	.
O=C(CN1C(=O)C2(OCCCO2)c2ccccc21)NCc1ccc(F)cc1	3.8	-3.2	0.4	.	1.1	.
C/C(=N\NC(=S)NCCc1ccccc1)c1cccs1	2.6	29.3*	3.1	-23.8	-0.3	11.8
COc1ccc(CNC(=O)CN(C(=O)c2csnn2)c2ccc(F)cc2)cc1	2.5	-6.6	2.4	-3.0	-0.7	.
CCOC(=O)c1c(-c2ccco2)csc1NC(=O)COC(=O)c1cnccn1	1.6	25.3*	-10.7	-11.2	30.1	6.7
Cc1oc(=O)c(NC(=O)c2ccccc2)cc1C(=O)c1ccccc1	0.4	55.5*	2.4	-2.2	5.0	11.2
O=S(=O)(c1ccc2ccccc2c1)N1CCOCC1	-2.4	-4.7	2.8	0.9	4.3	.
COc1ccccc1N1C(=N)S/C(=C\c2ccc(-c3ccccc3C(=O)O)o2)C1=O	11.9	2.8	0.6	-2.4	4.0	.
S=C(Nc1ccccc1Br)OCCN1CCCC12CCC(c1ccccc1)CC2 (stereo not drawn)	5.2	34.6*	-3.6	.	.	31.4*
Cc1cc(C)n2nc(SCc3ncc(-c4ccccc4)o3)nc2n1	0.5	4.1	-3.1	-3.9	1.6	.
Cc1cc(C)nc(Sc2ncnc(N)c2[N+](=O)[O-])n1	6.1	46.9*	-1.6	-6.6	0.2	19.0
CCOC(=O)CNC(=O)CSc1nc(-c2ccccc2)ns1	-5.1	43.1*	-10.2	3.3	-2.5	4.2
Cc1cc(C)n(CCc2nc(-c3ccc(C)o3)cs2)n1	6.6	68.5*	-3.6	3.1	3.1	33.6*
CCOC(=O)/C=C/S(=O)(=O)c1ccc(NC(C)=O)cc1	5.9	43.8*	8.6	0.3	-3.1	35.1*
CC(C)CN1C(=O)[C@]2(CC(=O)N(C)C2c2ccccc2)c2cc(-n3cc(CCCC#N)nn3)ccc21 (stereo partly drawn)	2.5	1.6	-0.2	.	0.2	.
